Rtt109 Vps75 – blocks Candida albicans Rtt109/Vps75 acetyltransferase activity | purified Rtt109/Vps75, ThioGlo CoA-SH fluorescence, 4 h | inhibition, % at 34.9 µM | 330,000 compounds, 0.16% hits | AID 540336;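 active = inhibition of at least 50% in every replicate; inconclusive = best replicate reaches 50% inhibition but some replicates fall short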
dFosB activator – mouse delta FosB homodimer activation; activation, % at 25 µM; purified delta FosB, TAMRA-CDK5 oligo fluorescence polarization; percent of positive-control signal above neutral wells; 340,000 compounds, 0.99% hits; AID 493131;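 active = mean activation above about 17%, with every replicate also reaching it, limit read from the data, passing the limit was not always enough; inconclusive = only one of the two conditions met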
Target sequence (P13346 whole entry, looked up): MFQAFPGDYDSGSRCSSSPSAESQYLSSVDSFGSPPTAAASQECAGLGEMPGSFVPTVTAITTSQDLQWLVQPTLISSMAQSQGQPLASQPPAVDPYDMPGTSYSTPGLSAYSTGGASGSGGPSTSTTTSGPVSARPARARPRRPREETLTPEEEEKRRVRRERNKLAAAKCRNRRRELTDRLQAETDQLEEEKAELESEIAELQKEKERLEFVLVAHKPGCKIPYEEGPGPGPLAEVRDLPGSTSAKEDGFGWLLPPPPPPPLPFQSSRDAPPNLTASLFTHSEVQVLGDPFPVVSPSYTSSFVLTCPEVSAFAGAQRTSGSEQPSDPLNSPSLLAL
Dyrk1A ADPGlo – Dyrk1A (rat) kinase inhibition | Q63470 | ADP-Glo luminescence, NFATc1 peptide | inhibition, % at 12.5 µM | 310,000 compounds, 0.43% hits; in the data active = inhibition above about 50%;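 also: plate controls were vehicle with enzyme for no effect and no enzyme for full effect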
CAL PDZ FP-1 – inhibitors of human CAL PDZ peptide binding. Q9HD26. 330,000 compounds, 0.02% hits. purified CAL PDZ, TMR-peptide fluorescence polarization, 1 h. AID 504414. inhibition, % at 20 µM;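 active = highest replicate inhibition of at least 40%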;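 also: plate controls were DMSO neutral control wells for no effect and unlabeled competitor peptide control wells for full effect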
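System: purified tagged CAL PDZ domain construct (CerCALP). Schedule: 1 h incubation at room temperature before polarization reading. Medium: 25 mM sodium phosphate pH 7.4, 150 mM NaCl, TCEP, IgG, Thesit. Read-out: percent inhibition from loss of millipolarization. Measured by: FP readout, S and P plane fluorescence. Probe or stimulus: fluorescent TMR peptide probe.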
CDK5 inh – inhibitors of human CDK5/p35 kinase; Q00535+Q15078; Recombinant CDK5/p35, ADP-Glo luminescence, 60 min; inhibition, % at 10 µM; 330,000 compounds, 0.01% hits; AID 488839;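 active = highest replicate inhibition of at least 50% and at least 75% of replicates reaching 50%; inconclusive = only one of the two criteria met; inactive = both criteria failed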;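 also: plate controls were DMSO neutral control for no effect and GW8510 at 10 µM for full effect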
CAL PDZ FP-2 – inhibitors of human CAL PDZ peptide binding; Q9HD26; purified CAL PDZ, TMR-peptide fluorescence polarization, 1 h; inhibition, % at 24.9 µM; 300,000 compounds, 0.92% hits;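 active = mean inhibition of at least 30% with at least half of replicates also reaching 30%; inconclusive = no clear call, values can overlap the other calls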;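 also: 0% = DMSO neutral control and 100% = excess unlabeled competitor peptide PRC23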
* hit, by the source's call; ? = inconclusive; . = no result given. A selection: hits, their analogues and other compounds. The true share with any hit is near 2.2%.

SMILES	Rtt109 Vps75	dFosB activator	Dyrk1A ADPGlo	CAL PDZ FP-1	CDK5 inh	CAL PDZ FP-2
CCCNC(=S)Nc1ccc(Cl)cc1C	-10	0	8	-1	1	50*
Cn1cncc1C#Cc1ccc2c(=O)c3ccccc3oc2c1	2	5	.	-2	1	-5
COc1ccc(CN(CCNC(=O)CCCCC(=O)NCCN(Cc2ccc(OC)cc2)C(C)C)C(C)C)cc1	6	-10	4	0	0	7
CC(Sc1nnnn1C)C(=O)Nc1ccc2c(c1)OCCO2 (stereo not given)	-5	-2	5	-1	-2	44*
O=C(COC(=O)Cn1cnc2ccccc2c1=O)Nc1cc(Cl)ccc1[N+](=O)[O-]	-4	-4	1	0	1	-1
Cc1c(C(=O)C(=O)NCc2ccco2)c2ccccc2n1C	-4	-2	6	2	-2	56*
Oc1cc(O)c(CN2CCOCC2)cc1CN1CCOCC1	101*	2	-5	0	1	.
C[N+](C)(CC#N)C/C=C\c1ccccc1	-1	0	4	0	-4	76*
CCOC(=O)C1=C(CC)Nc2ccccc2N/C1=N\S(=O)(=O)c1cccc(C(C)=O)c1	6	-7	.	0	-2	55*
Cc1cccc(C(=O)OCC(=O)N2CCc3ccccc3C2)c1O	1	-19	-4	-6	1	-3
CCOC(=O)C(=CNc1ccc(C#N)cc1)C(=O)OCC	-19	2	-2	-3	0	-2
C#CCOCCOCCOCCNc1nc(N2CCN(C(=O)[C@H]([C@@H](C)CC)n3cc([C@@H](N)CC(C)C)nn3)CC2)nc(N2CCN(C(=O)[C@H](CCCCN)n3cc([C@@H](N)CO)nn3)CC2)n1	?	7	1	1	-1	-1
Cc1cccc(C)c1NC(=O)CN1CCN(CC(=O)NCC2(N3CCCCC3)CCCCC2)CC1	-6	-10	.	-1	-1	0
O=C1NC(=O)/C(=C/c2ccccn2)S1	8	-5	45	0	1	-2
CCC/C(=N\NC(=O)CNC(=O)c1ccc(Cl)cc1)c1ccccc1	6	-12	3	-1	-2	78*
CC1CCN(C(=S)c2cn(Cc3cccc(F)c3)c3ccccc23)CC1	.	-13	-1	0	0	2
COc1ccc2cc(C3=CC(=O)CCC3)ccc2c1	-8	3	.	-1	-1	0
COc1ccc(OCc2nnc(SCC(=O)Nc3ccccc3C#N)o2)cc1	-1	-5	7	0	2	54*
Cc1cc(C)c(S(=O)(=O)N2CCN(C(=O)c3ccc(-n4nc(C)c(Cl)c4C)cc3)CC2)c(C)c1	-5	-10	5	-2	1	13
O=C(COC(=O)/C=C/c1ccccc1[N+](=O)[O-])Nc1ccc(S(=O)(=O)N2CCOCC2)cc1	-7	-5	.	0	0	35*
COC(=O)c1cc2c(ccn2-c2ccc(F)cc2)n1CC(=O)C(C)(C)C	54*	-3	-2	-1	-2	17
O=C(CN1C(=O)NC2NC(=O)NC21)NC1CCCCC1 (stereo not given)	-7	1	3	-5	0	39*
COc1ccc(N=c2cc(-c3ccc(O)cc3)oc3ccccc23)cc1	.	42*	2	-2	-2	-1
O=C(COC(=O)c1ccc2ncsc2c1)NCc1ccc(F)cc1	-8	3	.	0	2	54*
O=C(Cn1cc(COc2ccc(Br)cc2[N+](=O)[O-])nn1)c1ccc(O)cc1	-2	-5	17	0	0	-9
SMILES	Rtt109 Vps75	dFosB activator	Dyrk1A ADPGlo	CAL PDZ FP-1	CDK5 inh	CAL PDZ FP-2
COc1ccc(-n2nc(C(=O)NCC(=O)N3CCC(C)CC3)c3ccccc3c2=O)cc1	1	-17	8	-2	-2	47*
COc1cc2c(C#N)c(N3CCN(C)CC3)nc(N)c2c(N)n1	-49	15	6	2	3	10
CCCCNC(=O)c1nn2c(C(F)(F)F)cc(-c3ccccc3)nc2c1Br	-1	-6	-3	-1	0	2
COc1cc(C(=O)NCCSc2ccc(F)cc2)cc(OC)c1OC	4	-4	.	-1	2	.
Cc1cc(C(C)(C)CC(C)(C)C)ccc1OCCOCC[N+](C)(C)Cc1ccccc1	56*	-9	2	0	0	-7
Cc1ccnc2nc(C(=O)OCCOc3ccc(F)cc3)nn12	-6	-4	.	40*	1	-3
